{"source": "ChEMBL document CHEMBL1649063", "about": "“Ursodeoxycholic acid amides as novel glucocorticoid receptor modulators” (J Med Chem, 2011)", "type_in_all_cases": "cell-based", "key": {"[1]": {"biological_target": "T1, Mineralocorticoid receptor (Homo sapiens) (UniProt P08235)", "T1 sequence (whole entry)": "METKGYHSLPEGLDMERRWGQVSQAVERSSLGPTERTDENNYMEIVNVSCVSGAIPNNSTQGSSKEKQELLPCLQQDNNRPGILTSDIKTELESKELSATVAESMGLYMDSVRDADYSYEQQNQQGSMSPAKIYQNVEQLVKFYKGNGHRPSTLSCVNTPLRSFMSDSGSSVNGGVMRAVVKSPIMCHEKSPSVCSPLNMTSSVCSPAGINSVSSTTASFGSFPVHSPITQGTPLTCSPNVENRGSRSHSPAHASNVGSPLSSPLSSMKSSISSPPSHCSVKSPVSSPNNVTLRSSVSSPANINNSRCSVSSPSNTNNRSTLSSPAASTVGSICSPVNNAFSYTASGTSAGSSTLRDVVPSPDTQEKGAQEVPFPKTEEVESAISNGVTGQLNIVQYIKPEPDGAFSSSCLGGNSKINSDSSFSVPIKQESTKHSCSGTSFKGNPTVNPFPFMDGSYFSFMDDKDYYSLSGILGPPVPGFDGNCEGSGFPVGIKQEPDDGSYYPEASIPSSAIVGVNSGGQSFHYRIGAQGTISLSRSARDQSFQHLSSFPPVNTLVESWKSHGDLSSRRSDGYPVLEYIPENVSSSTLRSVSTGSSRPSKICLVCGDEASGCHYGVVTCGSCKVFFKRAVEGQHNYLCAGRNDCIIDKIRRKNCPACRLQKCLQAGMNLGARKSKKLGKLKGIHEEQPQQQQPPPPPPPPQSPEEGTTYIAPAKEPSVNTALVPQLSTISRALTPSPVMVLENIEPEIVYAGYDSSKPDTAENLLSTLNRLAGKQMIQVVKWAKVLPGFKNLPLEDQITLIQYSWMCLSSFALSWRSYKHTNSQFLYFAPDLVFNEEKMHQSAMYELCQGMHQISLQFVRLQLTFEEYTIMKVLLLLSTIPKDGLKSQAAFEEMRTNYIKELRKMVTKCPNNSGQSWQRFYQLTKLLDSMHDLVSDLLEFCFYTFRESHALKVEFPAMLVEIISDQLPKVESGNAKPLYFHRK", "assay": "Modulation of mineralocorticoid receptor in human SKGT4 cells assessed as receptor translocation from cytoplasm to nucleus at 50 uM after 4 hrs by Hoechst staining"}, "Glucocorticoid receptor": {"biological_target": "T2, Glucocorticoid receptor (Homo sapiens, UniProt P04150)", "T2 sequence (P04150 whole entry)": "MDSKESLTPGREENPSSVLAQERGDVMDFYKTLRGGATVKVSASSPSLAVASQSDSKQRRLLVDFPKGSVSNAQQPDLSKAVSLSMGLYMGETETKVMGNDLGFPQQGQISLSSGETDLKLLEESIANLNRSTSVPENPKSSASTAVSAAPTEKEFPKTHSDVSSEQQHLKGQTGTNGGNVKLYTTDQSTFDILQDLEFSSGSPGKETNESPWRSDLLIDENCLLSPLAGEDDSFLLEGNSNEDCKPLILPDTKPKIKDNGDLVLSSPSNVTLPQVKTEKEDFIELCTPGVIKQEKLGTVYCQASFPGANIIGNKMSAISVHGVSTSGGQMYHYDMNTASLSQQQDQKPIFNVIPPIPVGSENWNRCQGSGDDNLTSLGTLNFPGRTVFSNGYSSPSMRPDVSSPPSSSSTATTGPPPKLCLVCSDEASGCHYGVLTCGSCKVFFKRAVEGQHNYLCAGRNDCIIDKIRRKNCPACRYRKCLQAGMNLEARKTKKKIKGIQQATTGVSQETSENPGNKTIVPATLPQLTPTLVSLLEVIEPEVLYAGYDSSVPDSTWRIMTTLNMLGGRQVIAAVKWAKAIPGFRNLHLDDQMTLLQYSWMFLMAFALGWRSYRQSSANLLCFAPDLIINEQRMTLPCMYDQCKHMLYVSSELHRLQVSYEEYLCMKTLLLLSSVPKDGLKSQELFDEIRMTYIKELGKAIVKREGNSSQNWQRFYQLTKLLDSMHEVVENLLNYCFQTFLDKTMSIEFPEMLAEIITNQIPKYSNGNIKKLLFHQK", "assay": "Modulation of glucocorticoid receptor in human SKGT4 cells assessed as receptor translocation from cytoplasm to nucleus after 4 hrs by Hoechst staining relative to Dexamethasone"}, "[2]": {"biological_target": "T3, Glucocorticoid receptor (Homo sapiens) (UniProt P04150)", "T3 sequence (whole entry)": "T2 sequence (P04150 whole entry)", "assay": "Modulation of glucocorticoid receptor in human SKGT4 cells assessed as receptor translocation from cytoplasm to nucleus at 100 uM after 240 mins by Hoechst staining relative to Dexamethasone", "outline": "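Time course in serum-starved SKGT-4 cells: 100 μM compound for 15, 30, 60, 120 or 240 min in 1% DMSO medium. Fixed, GR immunostained, Hoechst nuclear stain, high-content imaging. Background-corrected nuclear/cytoplasmic GR ratio normalised to Dex 100 nM; mean of two experiments in triplicate, compared with 1% DMSO.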"}}, "note": "pEC50: −log10 of the molar value. Active and inactive are the calls of the source. The rule behind the calls is not given here.", "data": [{"smiles": "C[C@H](CCC(=O)O)[C@H]1CC[C@H]2[C@@H]3[C@@H](O)C[C@@H]4C[C@H](O)CC[C@]4(C)[C@H]3CC[C@]12C", "values": [{"measurement": "Activity", "setting": "[1]", "value": "inactive"}]}, {"smiles": "C[C@H](CCC#N)[C@H]1CC[C@H]2[C@@H]3[C@@H](O)C[C@@H]4C[C@H](O)CC[C@]4(C)[C@H]3CC[C@]12C", "values": [{"measurement": "pEC50", "setting": "Glucocorticoid receptor", "value": 4.00}]}, {"smiles": "C[C@H](CC(=O)O)[C@H]1CC[C@H]2[C@@H]3[C@@H](O)C[C@@H]4C[C@H](O)CC[C@]4(C)[C@H]3CC[C@]12C", "note": "[NORUCHOLIC ACID]", "values": [{"measurement": "pEC50", "setting": "Glucocorticoid receptor", "value": 3.98}]}, {"smiles": "C[C@H](CCC(=O)NC1CC1)[C@H]1CC[C@H]2[C@@H]3[C@@H](O)C[C@@H]4C[C@H](O)CC[C@]4(C)[C@H]3CC[C@]12C", "values": [{"measurement": "Activity", "setting": "[2]", "value": "Active"}, {"measurement": "pEC50", "setting": "Glucocorticoid receptor", "value": 5.14}]}, {"smiles": "C[C@H](CCC(=O)NCCc1ccccc1)[C@H]1CC[C@H]2[C@@H]3[C@@H](O)C[C@@H]4C[C@H](O)CC[C@]4(C)[C@H]3CC[C@]12C", "values": [{"measurement": "pEC50", "setting": "Glucocorticoid receptor", "value": 3.96}]}, {"smiles": "C[C@H](C(=O)O)[C@H]1CC[C@H]2[C@@H]3[C@@H](O)C[C@@H]4C[C@H](O)CC[C@]4(C)[C@H]3CC[C@]12C", "values": [{"measurement": "pEC50", "setting": "Glucocorticoid receptor", "value": 4.00}]}, {"smiles": "C[C@H](CCC(=O)N1CCNCC1)[C@H]1CC[C@H]2[C@@H]3[C@@H](O)C[C@@H]4C[C@H](O)CC[C@]4(C)[C@H]3CC[C@]12C", "values": [{"measurement": "pEC50", "setting": "Glucocorticoid receptor", "value": 4.29}]}, {"smiles": "C[C@H](CCC(=O)N1CCN(Cc2ccccc2)CC1)[C@H]1CC[C@H]2[C@@H]3[C@@H](O)C[C@@H]4C[C@H](O)CC[C@]4(C)[C@H]3CC[C@]12C", "values": [{"measurement": "Activity", "setting": "[2]", "value": "Active"}, {"measurement": "pEC50", "setting": "Glucocorticoid receptor", "value": 5.25}]}, {"smiles": "C[C@H](CCC(=O)N1CCOCC1)[C@H]1CC[C@H]2[C@@H]3[C@@H](O)C[C@@H]4C[C@H](O)CC[C@]4(C)[C@H]3CC[C@]12C", "values": [{"measurement": "Activity", "setting": "[2]", "value": "Active"}, {"measurement": "pEC50", "setting": "Glucocorticoid receptor", "value": 4.60}]}, {"smiles": "C[C@H](CCC(=O)NCc1ccccc1)[C@H]1CC[C@H]2[C@@H]3[C@@H](O)C[C@@H]4C[C@H](O)CC[C@]4(C)[C@H]3CC[C@]12C", "values": [{"measurement": "pEC50", "setting": "Glucocorticoid receptor", "value": 3.96}]}, {"smiles": "C[C@H](C#N)[C@H]1CC[C@H]2[C@@H]3[C@@H](O)C[C@@H]4C[C@H](O)CC[C@]4(C)[C@H]3CC[C@]12C", "values": [{"measurement": "pEC50", "setting": "Glucocorticoid receptor", "value": 3.89}]}, {"smiles": "CC(NC(=O)CC[C@@H](C)[C@H]1CC[C@H]2[C@@H]3[C@@H](O)C[C@@H]4C[C@H](O)CC[C@]4(C)[C@H]3CC[C@]12C)c1ccccc1", "note": "(stereo not given in full)", "values": [{"measurement": "pEC50", "setting": "Glucocorticoid receptor", "value": 3.91}]}]}
